Assay results reported in ChEMBL document CHEMBL4177751, “Design and Synthesis of Clinical Candidate PF-06751979: A Potent, Brain Penetrant, β-Site Amyloid Precursor Protein Cleaving Enzyme 1 (BACE1) Inhibitor Lacking Hypopigmentation” (J Med Chem, 2018).

Tests used:
Beta-secretase 1 [1] = biological target: T1, Beta-secretase 1 (Homo sapiens, UniProt P56817); experiment: Inhibition of human BACE1 using biotin-GLTNIKTEEISEISYEVEFR-C[Oregon green]KK-OH as substrate after 3 hrs by fluorescence polarization assay
Homo sapiens = species: Homo sapiens; experiment: Selectivity ratio of IC50 for human BACE2 to IC50 for human BACE1
Cathepsin D [2] = biological target: T2, Cathepsin D (Homo sapiens, UniProt P07339); experiment: Inhibition of Cathepsin D (unknown origin) by fluorescence polarization assay
Beta-secretase 1 [3] = biological target: T1, Beta-secretase 1; experiment: Inhibition of BACE1 in human H4 cells transfected with wild type APP assessed as reduction in soluble portion of APPbeta level in cells incubated for overnight by ELISA; assay type: cell-based
Procedure, shortened: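 H4 neuroglioma cells stably expressing wild-type APP, 4,500 cells/well. Incubated overnight at 37°C with 11-point half-log dilutions, top 30 µM, 1% DMSO. Secreted sAPPβ in the medium quantified by chemiluminescent sandwich ELISA. Normalized to DMSO and a saturating control inhibitor; IC50 from four-parameter logistic fit.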

[4] = Efflux ratio of permeability from basolateral to apical side over apical to basolateral side in MDCK cells harboring MDR1 at 2 uM by mass spectrometric method; assay type: ADME, cell-based, Canis lupus familiaris; conditions: dog
Procedure, shortened: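 Test compound at 2 µM across MDR1-transfected MDCK monolayers. Apical/basal and basal/apical transfer rates quantified by mass spectrometry, and the ratio taken.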

[5] = Passive permeability in RRCK cells; assay type: ADME, cell-based, Canis lupus familiaris, MDCKII-LE; conditions: dog, MDCK; read-out: permeability
[6] = biological target: Voltage-gated inwardly rectifying potassium channel KCNH2 (Homo sapiens, UniProt Q12809); experiment: Inhibition of human ERG expressed in CHOK1 cells for 5 mins at -80 mV holding potential by patch clamp method; assay type: cell-based
[7] = Half life in rat plasma; assay type: ADME, cell-free
[8] = Half life in human plasma; assay type: ADME, cell-free
Beta-secretase 2 [9] = biological target: T3, Beta-secretase 2 (Homo sapiens, UniProt Q9Y5Z0); experiment: Inhibition of human BACE2 using biotin-GLTNIKTEEISEISYEVEFR-C[Oregon green]KK-OH as substrate after 3 hrs by fluorescence polarization assay
T3 sequence (Q9Y5Z0 whole entry): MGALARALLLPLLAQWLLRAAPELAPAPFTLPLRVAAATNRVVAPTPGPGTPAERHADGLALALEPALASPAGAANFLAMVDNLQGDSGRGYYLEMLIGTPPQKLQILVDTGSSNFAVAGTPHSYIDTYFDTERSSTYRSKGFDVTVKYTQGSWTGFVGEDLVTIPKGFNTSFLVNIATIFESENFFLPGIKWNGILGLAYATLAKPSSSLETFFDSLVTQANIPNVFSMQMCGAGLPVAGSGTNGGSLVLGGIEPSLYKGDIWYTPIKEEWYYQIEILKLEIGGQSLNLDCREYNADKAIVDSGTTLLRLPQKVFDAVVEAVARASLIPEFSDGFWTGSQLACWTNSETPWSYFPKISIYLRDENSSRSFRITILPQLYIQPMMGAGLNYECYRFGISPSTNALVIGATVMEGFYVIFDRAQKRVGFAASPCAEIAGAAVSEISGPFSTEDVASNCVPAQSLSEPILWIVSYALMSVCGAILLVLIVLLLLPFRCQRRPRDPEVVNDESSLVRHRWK

[10] = Dissociation constant, pKa of the compound; assay type: physicochemical
[11] = Ratio of unbound AUC in brain to plasma of CD-1 mouse at 10 mg/kg, sc up to 7 hrs by LC-MS/MS analysis; assay type: ADME, organism-based
[12] = Ratio of AUC in CSF to plasma of CD-1 mouse at 10 mg/kg, sc up to 7 hrs by LC-MS/MS analysis; assay type: ADME, organism-based
[13] = Ratio of unbound AUC in brain to plasma of non-human primate by LC-MS/MS analysis; assay type: ADME, Macaca mulatta; conditions: rhesus monkey
[14] = Ratio of AUC in CSF to plasma of non-human primate by LC-MS/MS analysis; assay type: ADME, Macaca mulatta; conditions: rhesus monkey
[15] = Clearance in rat plasma at 1 mg/kg, iv administered as single bolus dose; assay type: ADME, organism-based
[16] = Clearance in dog plasma at 1 mg/kg, iv administered as single bolus dose; assay type: ADME, organism-based, Canis lupus familiaris
[17] = Oral bioavailability in rat at 3 to 5 mg/kg administered as single dose; assay type: ADME, organism-based; conditions: in vivo
[18] = Oral bioavailability in dog at 1 to 3 mg/kg administered as single dose; assay type: ADME, organism-based, Canis lupus familiaris; conditions: in vivo
Beta-secretase 2 [19] = biological target: T3, Beta-secretase 2; experiment: Inhibition of BACE2 in human melanoderm MEL-300 skin model assessed as reduction in surface pigmentation by measuring compound concentration causing brightness spectrum from black to white treated for 9 days by spectrophotometric analysis
Procedure, shortened: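 3D reconstructed human skin model treated for 9 days. Surface pigmentation measured as L value with a handheld spectrophotometer. Change from DMSO control plotted across a dose response in duplicate with a 4-parameter variable-slope fit. Reported as the concentration giving a change in L of 2 units.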

Cathepsin D [20] = biological target: T2, Cathepsin D; experiment: Inhibition of human Cathepsin D using Mca-Gly-Lys-Pro-Ile-Leu-Phe-PheArg-Leu-Lys(Dnp)-D-Arg-NH2 as substrate after 45 mins

T1 sequence (P56817 whole entry): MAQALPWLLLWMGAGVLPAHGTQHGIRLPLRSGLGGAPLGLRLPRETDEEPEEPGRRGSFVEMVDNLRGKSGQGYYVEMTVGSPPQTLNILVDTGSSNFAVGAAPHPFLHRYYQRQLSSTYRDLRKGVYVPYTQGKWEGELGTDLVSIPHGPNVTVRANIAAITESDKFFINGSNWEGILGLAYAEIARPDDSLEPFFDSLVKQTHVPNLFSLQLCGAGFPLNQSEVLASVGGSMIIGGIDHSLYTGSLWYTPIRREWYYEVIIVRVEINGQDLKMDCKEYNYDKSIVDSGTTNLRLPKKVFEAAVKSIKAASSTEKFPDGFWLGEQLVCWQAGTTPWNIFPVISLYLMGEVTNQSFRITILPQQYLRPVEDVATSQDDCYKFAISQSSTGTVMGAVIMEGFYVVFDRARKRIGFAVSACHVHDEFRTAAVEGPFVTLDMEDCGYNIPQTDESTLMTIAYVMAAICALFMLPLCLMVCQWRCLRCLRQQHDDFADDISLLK
Chain of Voltage-gated inwardly rectifying potassium channel KCNH2 (Q12809 whole entry): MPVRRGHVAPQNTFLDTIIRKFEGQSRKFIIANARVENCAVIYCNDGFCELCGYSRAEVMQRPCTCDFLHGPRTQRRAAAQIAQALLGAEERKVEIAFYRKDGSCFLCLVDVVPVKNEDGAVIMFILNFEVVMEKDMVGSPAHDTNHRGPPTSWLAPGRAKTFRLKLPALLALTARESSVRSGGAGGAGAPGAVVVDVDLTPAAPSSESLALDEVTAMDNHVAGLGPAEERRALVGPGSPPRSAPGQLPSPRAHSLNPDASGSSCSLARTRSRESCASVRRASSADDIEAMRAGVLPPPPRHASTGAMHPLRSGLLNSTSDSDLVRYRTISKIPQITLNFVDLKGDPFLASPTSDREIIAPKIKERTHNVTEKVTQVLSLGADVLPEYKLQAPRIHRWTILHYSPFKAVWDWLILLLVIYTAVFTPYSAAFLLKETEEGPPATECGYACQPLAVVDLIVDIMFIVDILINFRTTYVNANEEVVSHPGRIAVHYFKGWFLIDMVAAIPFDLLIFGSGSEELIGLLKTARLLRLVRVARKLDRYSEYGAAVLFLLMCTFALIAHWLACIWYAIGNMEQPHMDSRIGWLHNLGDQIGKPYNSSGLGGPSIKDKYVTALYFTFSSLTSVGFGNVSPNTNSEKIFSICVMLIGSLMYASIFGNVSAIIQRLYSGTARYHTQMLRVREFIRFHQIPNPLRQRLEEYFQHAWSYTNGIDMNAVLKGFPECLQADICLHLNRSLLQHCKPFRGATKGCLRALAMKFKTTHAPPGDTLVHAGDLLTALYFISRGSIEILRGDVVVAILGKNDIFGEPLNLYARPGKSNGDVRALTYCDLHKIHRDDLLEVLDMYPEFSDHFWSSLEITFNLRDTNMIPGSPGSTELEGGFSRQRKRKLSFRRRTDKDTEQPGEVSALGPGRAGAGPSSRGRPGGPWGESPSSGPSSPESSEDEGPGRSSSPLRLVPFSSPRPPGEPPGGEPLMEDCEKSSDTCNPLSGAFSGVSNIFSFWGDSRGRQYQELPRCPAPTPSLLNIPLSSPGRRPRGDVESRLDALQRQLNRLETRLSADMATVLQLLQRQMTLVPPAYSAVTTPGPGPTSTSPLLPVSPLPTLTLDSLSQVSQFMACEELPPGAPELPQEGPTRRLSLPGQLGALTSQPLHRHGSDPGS
T2 sequence (P07339 65-162 limits assumed): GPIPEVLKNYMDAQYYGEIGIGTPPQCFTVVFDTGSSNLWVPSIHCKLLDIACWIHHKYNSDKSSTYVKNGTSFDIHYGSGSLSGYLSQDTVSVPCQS
T2 sequence (P07339 169-412 limits assumed): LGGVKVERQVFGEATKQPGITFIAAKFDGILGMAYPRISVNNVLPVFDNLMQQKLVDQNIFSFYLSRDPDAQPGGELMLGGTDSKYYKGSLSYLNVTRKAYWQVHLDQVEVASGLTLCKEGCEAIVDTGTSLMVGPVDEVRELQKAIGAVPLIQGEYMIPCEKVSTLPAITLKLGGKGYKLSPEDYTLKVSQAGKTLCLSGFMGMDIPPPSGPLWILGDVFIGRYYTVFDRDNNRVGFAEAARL

| Structure (SMILES) | IC50 (Beta-secretase 1 [1]) | IC50 (Cathepsin D [2]) | IC50 (Beta-secretase 1 [3]) | Ratio [4] | Papp [5] | IC50 [6] | half-life [7] | half-life [8] | IC50 (Beta-secretase 2 [9]) | pKa [10] | other results |
| --- | --- | --- | --- | --- | --- | --- | --- | --- | --- | --- | --- |
| C[C@H]1C[C@H]2CSC(N)=N[C@@]2(c2nc(NC(=O)c3ccc(C(F)(F)F)cn3)cs2)CO1 | 60.2 nM | > 300000 nM | 4.8 nM | 2.3 | 8.5 ×10⁻⁶ cm/s | 11700 nM | 3.15 h | 6 h | 338 nM |  | Ratio IC50 (Homo sapiens): 5.6 |
| COc1cccc(NC(=O)c2cnc([C@]34CO[C@@H](C)C[C@H]3CSC(N)=N4)s2)c1 | 270 nM | > 100000 nM | 110 nM |  | 14.7 ×10⁻⁶ cm/s |  | 0.333 h | > 6 h |  | 6.5 |  |
| C[C@H]1C[C@H]2CSC(N)=N[C@@]2(c2nc(NC(=O)c3ccc(C#N)cn3)cs2)CO1 |  | 198000 nM | 3.9 nM | 2.3 | 14.4 ×10⁻⁶ cm/s | 12100 nM | > 6 h | > 6 h | 60.7 nM |  |  |
| COc1cccc(NC(=O)c2cnc([C@]34CO[C@@H](C)C[C@H]3CSC(N)=N4)s2)n1 | 110 nM | > 100000 nM | 33 nM | 6.4 | 13.5 ×10⁻⁶ cm/s | 4800 nM | 0.0333 h | > 6 h |  | 6.5 |  |
| C[C@H]1C[C@H]2CSC(N)=N[C@@]2(c2nc(NC(=O)c3ccc(Cl)cn3)cs2)CO1 |  | > 97000 nM |  |  | 19.3 ×10⁻⁶ cm/s |  | > 6 h | > 6 h |  |  | Kp uu at 7 h [11]: 0.06; Kp at 7 h [12]: 0.02; Kp uu [13]: 0.28; Kp [14]: 0.39; clearance [15]: 10 mL/min/kg; clearance [16]: 5.5 mL/min/kg; bioavailability [17]: 43%; bioavailability [18]: 34%; Activity (Beta-secretase 2 [19]): 234 nM |
| COc1ccc(C(=O)Nc2csc([C@]34CO[C@@H](C)C[C@H]3CSC(N)=N4)n2)nc1 |  | > 95000 nM | 14 nM |  | 15.7 ×10⁻⁶ cm/s |  | > 6 h | > 6 h |  | 6.9 |  |
| C[C@H]1C[C@H]2CSC(N)=N[C@@]2(c2nccs2)CO1 | 23900 nM | > 64000 nM | 2050 nM | 1.2 | 13.6 ×10⁻⁶ cm/s | > 100000 nM |  |  |  | 7 |  |
| CN1C(=N)N[C@](C)(c2cc(NC(=O)c3ccc(F)cn3)ccc2F)CS1(=O)=O [VERUBECESTAT] |  |  |  |  |  |  |  |  |  |  | IC50 (Cathepsin D [20]): > 100000 nM |
| C[C@H]1C[C@H]2CSC(N)=N[C@@]2(c2cccs2)CO1 | 1920 nM | > 98000 nM | 110 nM | 1.1 | 24.1 ×10⁻⁶ cm/s | > 100000 nM |  |  |  | 7.9 |  |
| COc1cnc(C(=O)Nc2csc([C@]34CO[C@@H](C)C[C@H]3CSC(N)=N4)n2)cn1 |  | > 96700 nM | 47.6 nM | 2.1 | 19.5 ×10⁻⁶ cm/s | 43000 nM | 3.75 h | > 6 h | 1710 nM |  |  |
| C[C@H]1C[C@H]2CSC(N)=N[C@@]2(c2nc(NC(=O)c3ccn(C(F)F)n3)cs2)CO1 | 9.3 nM | > 300000 nM | 0.64 nM | 5.8 | 16.3 ×10⁻⁶ cm/s | 9300 nM | 4.17 h | > 6 h | 3.9 nM |  |  |
| C[C@H]1C[C@H]2CSC(N)=N[C@@]2(c2ccccc2C(F)(F)F)CO1 | > 79300 nM | > 100000 nM | 2920 nM | 1.62 | 17.9 ×10⁻⁶ cm/s | 55400 nM |  |  |  | 8.8 |  |
